Measurements published in the EternaBench riboswitch data.

Legend:
[1] = test system: MS2 coat protein; experiment: apparent Kd, MS2 coat protein; higher = weaker binding; RNA-MaP array; theophylline 2 mM where present
How it was run: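 SNAP-549-labelled MS2 coat protein, doubled from 0.7 or 1.5 nM to 3 µM, was titrated over designs transcribed by stalled E. coli RNA polymerase on Illumina sequencing-chip clusters. Titrations were run without and then with constant ligand in 100 mM Tris-HCl pH 7.5, 80 mM KCl, 4 mM MgCl2, BSA, DTT, yeast tRNA and Tween-20. The apparent Kd is the median of filtered per-cluster fits to green signal normalised to red-channel RNA signal and control-cluster median Fmax.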

[2] = test system: MS2 coat protein; experiment: apparent Kd, MS2 coat protein; higher = weaker binding; RNA-MaP array
How it was run: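 Designed RNAs were transcribed in place on an Illumina sequencing chip from sequenced DNA templates. At room temperature and with or without input ligand, they were incubated with fluorescently labeled MS2 coat protein from 1.5 nM to 3 μM, for 0.8–1.5 h at the lowest and 10–20 min at the highest concentrations. Apparent Kd is the median of the binding-curve fits made per cluster, with designs measured on fewer than 10 clusters excluded.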

[3] = designed as: OFF switch for theophylline, no ligand
[4] = ligand present: theophylline, designed as: OFF switch for theophylline
[5] = designed as: ON switch for theophylline, no ligand
[6] = ligand present: theophylline, designed as: ON switch for theophylline
[7] = designed as: OFF switch for flavin mononucleotide, no ligand
[8] = ligand present: flavin mononucleotide, designed as: OFF switch for flavin mononucleotide
[9] = designed as: ON switch for flavin mononucleotide, no ligand
[10] = ligand present: flavin mononucleotide, designed as: ON switch for flavin mononucleotide

For “AAACAUUGCUCAGAUACCAGACAUGAGGAUCACCCAUGUACCAAGGUAACCGAAAGGCAUGUCCCUUGGCAGCUGAGCAAUGAAA”, the “apparent Kd” value [1, 3] was 0.0137 µM and the “apparent Kd” value [1, 4] was 0.24 µM.

“AAACGUUGCUCAGAUACCAGACAUGAGGAUCACCCAUGUACCAAGGUAAAGAAAUAACGUGUCCCUUGGCAGCUGAGCAACGAAA” was tested, and the “apparent Kd” value [1, 3] was 0.011 µM and the “apparent Kd” value [1, 4] was 0.113 µM.

With “AAACGUUGCUCAGAUACCAGACAUGAGGAUCACCCAUGUACCAAGGUACCCGAAAGGAAUGUCCCUUGGCAGCUGAGCAACGAAA” the “apparent Kd” value [1, 3] was 0.00957 µM and the “apparent Kd” value [1, 4] was 0.0216 µM.

In the case of “AAAUAGGUAGGAGAUACCAGAUACGUUAACAUGAGGAUCACCCAUGUGUAUGCACUUAGUGUCCCUUGGCAGCUCGAGGAUCUGG”, the “apparent Kd” value [1, 5] is reported as 0.0307 µM and the “apparent Kd” value [1, 6] is reported as 0.0353 µM.

“AACAUGAGGAUCACCCAUGUAAUAUGGGAUACCAGAGACGAAAGUCUCCCUUGGCAGCCCAAGCUGCUCCAUACGAAAGUAUGGU” was tested, and the “apparent Kd” value [1, 5] was 0.0653 µM and the “apparent Kd” value [1, 6] was 0.018 µM.

“AACAUGAGGAUCACCCAUGUUUUAUGGGAUACCAGAGACGAAAGUCUCCCUUGGCAGCCCAAGCUGCUCCAUACGAAAGUAUGGU” was tested, and the “apparent Kd” value [1, 5] was 0.0143 µM and the “apparent Kd” value [1, 6] was 0.014 µM.

“AAUAAAUCACAUGAGGAUCACCCAUGUGAUACCAGCCUGGAAACAGGCCCUUGGCAGCACAUGAGGAUCACCCAUGUGCUAAAUA” was tested, and the “apparent Kd” value [1, 3] was 0.00881 µM and the “apparent Kd” value [1, 4] was 0.0084 µM.

“AAUGAACAUGAGGAUCACCCAUGUCGUGAUACCAGCCGUAAGAGUGGCCCUUGGCAGCGCCAUGAGGACAACAACAUACAUGAGG” was tested, and the “apparent Kd” value [1, 5] was 0.0243 µM and the “apparent Kd” value [1, 6] was 0.027 µM.

With “ACACACAUGAGGAUCACCCAUGUAAUAGAUACCAGUGACGCGGUGCACCCUUGGCAGCUGCUGCUGAGUGAUGGUUCCCUCGGAA” the “apparent Kd” value [1, 3] was 0.0211 µM and the “apparent Kd” value [1, 4] was 0.0347 µM.

“UACAUGAGGAUCACCCAUGUCAAUUGUAGAUCGCUCAACGGCAGAAGGCGCAACCCGAUCGGGAGCGAGGAUAUGCCUCGUUAA” was tested, and the “apparent Kd” value [2, 7] was 0.0265 µM and the “apparent Kd” value [2, 8] was 0.0271 µM.

With “UAGACAAAACAGAAGGAAUGAAGUAGAACAACAAUAGGAUAUGUAUAAAAGUAUACAUGAGGAUCACCCAUGUUACCAACAUGA” the “apparent Kd” value [2, 9] was 0.0114 µM and the “apparent Kd” value [2, 10] was 0.00934 µM.

“UAGACUCAGUAGAAGGAUGAUAUUACGAUAUAACGUGACAUGAGGAUCACCCAUGUCUUCUGGUCAUAGGAUAUACGCGAAAUG” was tested, and the “apparent Kd” value [2, 9] was 0.0456 µM and the “apparent Kd” value [2, 10] was 0.0213 µM.

In the case of “UAGAGCGGCAACAUGAGGAUCACCCAUGUGGGCGAUGAGGCUCAGGAUAUACACCACCGCUGGACGUAGAAGGGAGACUCGCCG”, the “apparent Kd” value [2, 7] is reported as 0.0411 µM and the “apparent Kd” value [2, 8] is reported as 0.0201 µM.

In the case of “UAUAGUUAAAAGGAUAUCGAAAACAAGCGUAAACGAGAAGGUUUAACAUGAGGAUCACCCAUGUAAGGAGAUGG”, the “apparent Kd” value [2, 7] is reported as 0.0584 µM and the “apparent Kd” value [2, 8] is reported as 0.139 µM.

With “UAUCUAACGAAGGAUACCAGUACAUGAGAGUACAUGAGGAUCACCCAUGUUAGAUACGGGUACCCUUGGCAGCCUCACCUACACC” the “apparent Kd” value [2, 5] was 0.0568 µM and the “apparent Kd” value [2, 6] was 0.0633 µM.

“UAUGGACAUGAGGAUCACCCAUGUGGUAGAUGCUUAGGAUAUUAGACAGGAUACAUGUACUAAGAAGGAAGAUGGU” was tested, and the “apparent Kd” value [2, 9] was 0.266 µM and the “apparent Kd” value [2, 10] was 0.102 µM.

With “UCAAGUGAACCAUGGAAACAUUCAAUAGAUACCAGCAUUAAAACCUGCCCUUGGCAGCUAUGAACAUGAGGAUCACCCAUGUGAA” the “apparent Kd” value [2, 3] was 0.0185 µM and the “apparent Kd” value [2, 4] was 0.0714 µM.

With “UCAGCACAUGAGGAUCACCCAUGUCGUGAUACCAGCCUGUGCGAAGGCCCUUGGCAGCACAGUCCCGAUUUGCUUAUAUGCACUU” the “apparent Kd” value [2, 5] was 0.0357 µM and the “apparent Kd” value [2, 6] was 0.0369 µM.

“UCAGGACAUGAGGAUCACCCAUGUUGUCAAACCAAAGGAUAUAGGCUGAUCGAAAGAGAACUAGAAGGUUGCGAUU” was tested, and the “apparent Kd” value [2, 9] was 0.0201 µM and the “apparent Kd” value [2, 10] was 0.0156 µM.

“UCAUUUUCAGAAGGAUAUUUACCAGGCCAAGGUAAAGAAGGUCUAUGGGUCACUUCCUUGAUACAUGAGGAUCACCCAUGUGAA” was tested, and the “apparent Kd” value [2, 7] was 0.292 µM and the “apparent Kd” value [2, 8] was 0.429 µM.

With “UCCAGCAACGAGAAGGUACACAUGAGGAUCACCCAUGUCCGUUGACCGUCUCCAUGGGCGAUGGGUAAGGAUAUCGGGCAGAUG” the “apparent Kd” value [2, 9] was 0.0689 µM and the “apparent Kd” value [2, 10] was 0.0494 µM.

“UCCGUUGUAGGAUAUACAUGAGGAUCACCCAUGUAAUGUGGGCAAUUAUAAACUUACUGUAGAAGGACAGAGUG” was tested, and the “apparent Kd” value [2, 7] was 0.493 µM and the “apparent Kd” value [2, 8] was 0.555 µM.

With “UCCUCGCACGAGAAGGCAAGCCGAGAAACACCUUGAGGAUAUCGUCGACAGACCACCGGGACAUGAGGAUCACCCAUGUGGGCC” the “apparent Kd” value [2, 7] was 0.0752 µM and the “apparent Kd” value [2, 8] was 0.049 µM.

For “UCCUCGUUAGGAUAUGCCCACAUACACAGUUGUGAACUCUGGCAGAAGGAACAUGAGGAUCACCCAUGUAUAUA”, the “apparent Kd” value [2, 7] was 0.0893 µM and the “apparent Kd” value [2, 8] was 0.23 µM.

For “UCGACAUGAGGAUCACCCAUGUGCCUCGGAUGUCGUUAGAGUGAGGAUAUGUCACACCAAAACGUACAGAAGGCACUUAUUAGA”, the “apparent Kd” value [2, 7] was 0.296 µM and the “apparent Kd” value [2, 8] was 0.267 µM.
